Results from different studies.
Protocols differ between the studies behind these lines.
Target: BDNF/NT-3 growth factors receptor (NTRK2, Homo sapiens, UniProt Q16620)

Compound | observed | mode | method | tested at | endpoint | value
C#Cc1n[nH]c2c(-c3cn(C(C)c4ccccn4)c(=O)[nH]c3=O)cc(F)cc12 (centres unmarked) | enzyme activity | inhibitor |  | 1 µM | inhibition | 2.8%
Cn1cc(-c2cc(F)cc(N3CCn4c(cc5c4CCCC5)C3=O)c2CO)cc(Nc2ccc(N3CCN(C4COC4)CC3)cn2)c1=O | enzyme activity | inhibitor |  | 0.1 µM | inhibition | 11%
Cc1nn(C)cc1-c1nc2c(N3CCN(Cc4ccc(Cl)cc4)CC3)c(Cl)cnc2[nH]1 | binding |  | competition with immobilised ligand | 1 µM | remaining binding | 44%
Cn1cncc1[C@](O)(COc1ccc(C#N)cc1-c1ccc(OC(F)(F)F)cc1)c1ccc(C#N)cc1 | cell-free assay |  | competition with immobilised ligand | 1 µM | remaining binding | 92%
Nc1ncc(-c2nc(N3CCOCC3)nc(N3CCOCC3)n2)c(C(F)F)n1 | cell-free assay |  | competition with immobilised ligand | 10 µM | remaining binding | 74%
COc1cc(Nc2ncc(F)c(Nc3ccc4c(n3)NC(=O)C(C)(C)O4)n2)cc(OC)c1OC | binding |  | competition with immobilised ligand | 10 µM | inhibition | 95%
CC(C)(C)c1cc(C=C(C#N)C#N)cc(Br)c1O | enzyme activity | inhibitor |  | 0.5 µM | remaining activity | 90.9%
C#Cc1n[nH]c2c(-c3cn([C@@H](C)c4ccccc4)c(=O)[nH]c3=O)cc(F)cc12 | enzyme activity | inhibitor |  | 0.1 µM | inhibition | 6.2%
COc1ncccc1-c1cnn2ccc(N3CCN(C(=O)OC(C)C)CC3)nc12 | binding |  | competition with immobilised ligand | 1 µM | remaining binding | 40%
O=c1[nH]c2ccccc2n1C1CCN(Cc2ccc(-c3[nH]c4cc5ncnc5cc4nc3-c3ccccc3)cc2)CC1 | cell-free assay |  |  | 0.5 µM | remaining signal | 99.4%
N#CC1(c2ccccn2)CCN(Cc2cc(C(=O)O)c(=O)n3ccccc23)CC1 | cell-free assay |  | competition with immobilised ligand | 1 µM | remaining binding | 84%
